The full list was thinned out, with hits kept by preference.
T cruzi repl: inhibitors of intracellular T. cruzi growth, primary screen, luminescence, NIH3T3 host cells; inhibition, % (test concentration not listed); T. cruzi beta-gal in NIH3T3, 90 h; 300,000 compounds, 1.4% hits; AID 1885, 2009;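 active = mean inhibition across valid replicates above about 55%, limit read from the data; inconclusive = mean below that limit but half or more replicates reach it; inactive = mean below it, under half of replicates reach it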;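 also: signal also drops with host cell toxicity which is not excluded here; 0% = plate median of DMSO wells and 100% = zero luminescence signal; higher percent means less beta-gal luminescence so fewer parasites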
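System: Mouse NIH/3T3 fibroblasts infected with β-gal-expressing T. cruzi Tulahuen C4 | Quantity: NIH/3T3 cells, 5,000 per well | Reagent: 5000 reporter trypomastigotes per well | Dosing: Compound pinned at 50 nL/well, DMSO | Schedule: 3 h host attachment, then at least 90 h co-culture | Detection: GalScreen luminescence, 60 min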
Hep lipid drop: inhibitors of hepatocyte lipid droplet formation, primary screen, imaging, high-throughput imaging, BODIPY stain. AID 1656, 2009. AML12 mouse hepatocytes, oleate lipid droplets. 240,000 compounds, 0.4% hits. inhibition, % at 6.5 µM;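 active = lipid droplet intensity inhibited by at least 50%, with more than 500 cells counted; inconclusive = wells with under 300 cells, treated as cytotoxic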
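Assay system: AML12 mouse liver cells | Compound dosing: One dose, 6.5 µM compound | Read-out basis: Droplet intensity reduction, % inhibition | Measured by: Fluorescence imaging, 20x objective, two fields per well | Schedule: Overnight treatment with compound plus oleate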
Lmaj promast: Leishmania major promastigote growth inhibition, primary screen | Leishmania major promastigotes, resazurin fluorescence viability | inhibition, % at 10 µM | 200,000 compounds, 9% hits | AID 1063, 2008; in the data active = inhibition above about 50%;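 also: promastigotes grown with compound for 44 hours at 28 °C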
Redox H2O2 prof: compounds producing H2O2 with reducing agent – biochemical, NIH compound library profiling, artefact control for MLSCN library redox annotation, primary screen; DTT-dependent redox cycling H2O2, phenol red/HRP absorbance; 100% = 100 µM peroxide control, 0% = buffer; activation, % at 10 µM; 200,000 compounds, 0.03% hits;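 active = activation of at least 50% relative to the plate's high and low controls in the primary single-dose screen; inactive = activation below 50%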;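 also: compound incubated with DTT at 0.8 mM final as the reducing agent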
MPTP block: mitochondrial permeability transition pore inhibitors, primary screen, biochemical, isolated mouse mitochondria, absorbance. 360,000 compounds, 1.4% hits. Ca2+ swelling absorbance, 30 min. inhibition, % at 10 µM;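 active = inhibition of 50% or more, scaled per plate between neutral and stimulator controls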;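 also: 0% = DMSO wells given calcium and 100% = 1 mM EGTA wells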
* marks the source's active call; other numbers are inactive results; ? = inconclusive; . = not tested or not shown; ! = a repeat was not active.

SMILES | T cruzi repl | Hep lipid drop | Lmaj promast | Redox H2O2 prof | MPTP block
CCOc1ccc(N(C(=O)c2ccccc2Cl)C2=NC(C)(C)CS2)cc1 | 8.9 | -16.9 | 61.5* | -1.3 | 0.6
COc1ccc(OCCOCCN2CCOCC2)cc1 | -18.1 | -12.2 | -1.4 | 0.0 | 0.4
C/C(Nc1ccc(Cl)c(Cl)c1)=C1/CCOC1=O | . | . | . | . | -2.5
CC(=O)NCc1ccc(S(=O)(=O)NC(C(=O)O)C(C)C)cc1 (configuration not stated) | -4.4 | 20.9 | 1.8 | -1.8 | 2.1
CC(NS(=O)(=O)c1ccc(CCC(=O)N2CCN(C)CC2)cc1)c1ccccc1 (configuration not stated) | 72.0* | -14.9 | 43.2 | 2.3 | 0.9
COC(=O)Nc1ccc2c(c1)ncn2C1CCCCC1 | 18.2 | . | 19.7 | -0.1 | -2.3
Cc1ccc(Nc2nc(CSc3nnc(-c4ccc(F)cc4)n3C)cs2)cc1 | -1.1 | -39.4 | 80.7* | 0.0 | 0.8
Cc1nn(-c2ccccn2)c2nc(-c3cccs3)cc(C(=O)N3CCOCC3)c12 | 18.4 | . | 83.8* | 1.1 | -0.3
CN1CCc2c(sc(NC(=O)c3ccc([N+](=O)[O-])o3)c2C(N)=O)C1 | 63.8* | -10.6 | . | . | 1.0
CCN(CCCNC(=O)COc1cc(=O)n(CC)c2ccccc12)c1ccccc1 | 46.7 | -37.3 | 53.1* | 0.2 | 4.5
CCCCOc1ccc(C(O)(CC)CCN2CCOCC2)cc1 (configuration not stated) | -1.8 | -0.4 | 83.3* | 0.8 | 0.5
CC(C)n1c(=O)nc(-c2ccccc2)c2cc3c(cc21)OCO3 | . | . | . | . | 0.7
CCn1c2ccccc2c2cc(NC(=O)CSc3nnc(-c4ccc(OC)c(OC)c4)n3N)ccc21 | 21.3 | . | 94.9* | 3.6 | -0.2
OCCNCc1c(OCc2ccc(Cl)cc2)ccc2ccccc12 | 25.1 | 23.0 | . | . | 42.5
c1ccc(C[n+]2cccc3c4ccccc4ccc32)cc1 | ? | . | 97.2* | 1.5 | -21.3
O=C1CC/C=C\C[C@@H](CC(=O)N(CCO)Cc2ccccc2)C(=O)N[C@H](Cc2c[nH]c3ccccc23)CO1 | . | . | . | . | -2.9
O=S(=O)(c1ccc(F)cc1)N1CN(Cc2ccco2)c2nc3ccccc3nc21 | -10.6 | -12.4 | 96.7* | 0.3 | 1.1
c1ccc(-c2nnsc2Sc2ccccn2)cc1 | -2.9 | -11.3 | 7.7 | -0.4 | 0.2
C=CCOc1ccccc1CN1CCSCC1 | -1.1 | . | 98.2* | -1.1 | 1.4
CN(C)c1ccc(NC(=O)CCN2C(=O)c3cccc([N+](=O)[O-])c3C2=O)cc1 | -13.5 | -12.6 | . | . | -0.1
O=S(=O)(c1ccccc1)c1cnn(-c2ccccc2)c1-c1ccc(Cl)cc1 | 27.3 | . | 55.0* | 2.2 | 1.5
CC(=O)Nc1ccc(S(=O)(=O)Oc2ccc(C=O)cc2)cc1 | -0.2 | 4.2 | 78.3* | -0.2 | -2.6
CCC(C)NCCOCCSc1ccc(Cl)cc1 (configuration not stated) | 30.7 | . | 97.4* | 3.0 | 0.5
CN(CC(=O)Nc1ccccc1Cl)C(=O)c1ccc(COc2ccccc2)cc1 | 1.1 | . | . | . | -1.8
CCOc1ccc(C(=O)NC(=S)NCCCN2CCOCC2)cc1 | -6.4 | 2.9 | . | . | 0.4
SMILES | T cruzi repl | Hep lipid drop | Lmaj promast | Redox H2O2 prof | MPTP block
CCn1c(C)cc(/C=C2\NC(=O)N(Cc3ccc(Cl)cc3)C2=O)c1C | 55.4* | . | -2.5 | -3.4 | 1.0
O=C(Nc1cccc(Cl)c1N1CCCCC1)c1ccc2c(c1)OCCO2 | 29.1 | -7.5 | 9.9 | 0.9 | -0.3
Cc1cc(C)nc(-n2nc(C)c(Sc3ccc(F)cc3)c2N)n1 | 58.1* | . | 97.0* | 0.6 | -0.8
O=C(C1CCCN(S(=O)(=O)c2cccs2)C1)N1CCN(C2CCCCC2)CC1 (configuration not stated) | 16.6 | -5.2 | 83.0* | -0.7 | -0.2
Cc1ccc(/C=N/N2CCN(C3c4ccccc4-c4ccccc43)CC2)o1 | -1.5 | 1.6 | . | . | 2.4
CCOC(=O)CSc1nc2sc3c(c2c(=O)n1-c1ccc(OCC)cc1)CCN(C)C3 | 41.5 | 5.3 | . | . | -0.7
CNS(=O)(=O)c1ccc(CCC(=O)N2CCN(c3ccccc3OC)CC2)cc1 | 6.2 | -0.7 | . | . | 0.7
COC(=O)c1ccc(SCC(=O)N2CCC(C)CC2)c([N+](=O)[O-])c1 | -5.3 | 6.9 | 63.5* | 0.7 | 0.2
Cc1ccc(-c2cc3c(N=O)c4ccccc4c-3n[nH]2)cc1 | 19.8 | -1.1 | 40.5 | -1.6 | 5.9
Cc1ccc(-c2nn(-c3ccccc3)cc2C=O)o1 | -5.1 | 10.7 | 52.1* | -1.9 | -1.4
NC(=O)c1[nH]cnc1N | 57.9*! | -7.7 | . | . | -0.8
CC(C)Cn1c(N)c(C(=O)CSc2ncnc3sc4c(c23)CCCC4)c(=O)n(C)c1=O | 21.8 | -19.1 | 13.9 | 0.1 | 27.7
Cc1cc(O)c(/C=N/Nc2ccc(F)cc2)c(=O)o1 | 13.4 | 3.5 | 70.3* | -0.3 | 0.5
CCN(CC)c1ccc(NC(=O)c2ccc3c(c2)c(C)c(C)n3C)cc1 | 69.0* | 71.2* | 44.5 | -0.4 | 1.0
COCc1cc(=O)[nH]c(Nc2nc(C)c3ccccc3n2)n1 | -0.6 | 2.7 | 78.7* | 0.2 | -0.5
CC(=O)N1CCc2cc(S(=O)(=O)NCCCN3CCCCC3)ccc21 | 2.9 | -0.7 | . | . | -2.3
COCCCn1c(SCC(=O)Nc2ccc(C(=O)OC)cc2)nc2ccccc2c1=O | 15.1 | . | 89.4* | -0.1 | 4.3
CS(=O)(=O)c1cccc(NC(=O)c2ccc(Cl)c(Cl)c2)c1 | 57.7* | -9.8 | 8.5 | -0.2 | 6.0
O=C(CSc1ccccc1)N1CCCC(N2CCN(c3cccc(Cl)c3)CC2)C1 (configuration not stated) | 16.5 | -6.5 | . | . | 0.7
Cc1cc(C)c(C)c(OCCCn2ccnc2)c1 | ? | -3.0 | 82.5* | 0.2 | -3.3
CCC(C(=O)Nc1cc(C(=O)Nc2cc(C)ccn2)ccc1Cl)c1ccccc1 (configuration not stated) | -0.3 | 16.4 | 81.0* | 0.3 | 2.9
CCCCC(c1nnnn1CC1CCCO1)N1CCN(c2cccc(C)c2C)CC1 (configuration not stated) | 33.1 | -1.8 | 55.9* | 0.9 | -4.3
Cc1cc(C)cc(N=c2c([N+](=O)[O-])nn(-c3ccc4c(c3)OCCO4)n2O)c1 | 58.4* | 5.3 | 84.7* | -0.6 | 1.3
Cc1ccc2c(c1)N(CC(=O)NCCc1c[nH]c3ccccc13)C(=O)CO2 | -8.9 | 10.8 | 53.3* | 1.6 | -1.7

Screens from PubChem BioAssay.
